Measurements from ChEMBL document CHEMBL1165879, “Benzimidazole derivatives related to 2,3-acrylonitriles, benzimidazo[1,2-a]quinolines and fluorenes: synthesis, antitumor evaluation in vitro and crystal structure determination” (Eur J Med Chem, 2010).

Legend:
HeLa = assay: Cytotoxicity against human HeLa cells after 72 hrs by MTT assay; type: functional, cell-based
How it was run: (§1)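 Cells grown with FBS, 2 mM L-glutamine, penicillin and streptomycin at 37 °C, 5% CO2, humidified. Seeded in 96-well plates on day 0 at densities set by population doubling time. Five 10-fold dilutions (10^-8 to 10^-4 mol/L), freshly prepared, then 72 h exposure, modified NCI DTP method. Three individual experiments. IC50 from dose-response curves by linear regression.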

MIA PaCa-2 = assay: Cytotoxicity against human MIAPaCa2 cells after 72 hrs by MTT assay; type: functional, cell-based; settings: MIA PaCa-2, 72 h; how it was run: as §1
SW-620 = assay: Cytotoxicity against human SW620 cells after 72 hrs by MTT assay; type: functional, cell-based; settings: SW-620, 72 h; how it was run: as §1
MCF7 = assay: Cytotoxicity against human MCF7 cells after 72 hrs by MTT assay; type: functional, cell-based; settings: MCF7, 72 h; how it was run: as §1
NCI-H460 = assay: Cytotoxicity against human H460 cells after 72 hrs by MTT assay; type: functional, cell-based; settings: NCI-H460, 72 h; how it was run: as §1
Calf thymus DNA [1] = assay: Binding affinity to calf thymus DNA assessed as change in melting temperature at compound/polynucleotide ratio 3 in sodium cacodylate buffer at pH 7; type: nucleic-acid assay; settings: Bos taurus; in the assay text read “compound/polynucleotide ratio 0.3” for “compound/polynucleotide ratio 3”
How it was run: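 Thermal melting of ct-DNA, alone and with compound, in sodium cacodylate buffer pH 7.0, I = 0.05 mol dm^-3, DMSO under 1%. Absorbance at 260 nm followed against temperature, heated at 1 °C per minute. Ligand absorbance subtracted and scale normalized. Tm taken as transition midpoint, from the first-derivative maximum or graphically by tangent.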

Calf thymus DNA [2] = assay: Binding affinity to calf thymus DNA assessed as change in melting temperature at compound/polynucleotide ratio 0.3 in sodium cacodylate buffer at pH 7; settings: Bos taurus

Structure (SMILES)	IC50 (HeLa)	IC50 (MIA PaCa-2)	IC50 (SW-620)	IC50 (MCF7)	IC50 (NCI-H460)	ΔTm (Calf thymus DNA [1])	ΔTm (Calf thymus DNA [2])
Cn1ccc2cc(C#N)c3nc4ccccc4n3c21	0.7 µM	4 µM	25 µM	11 µM	22 µM	2.4 °C	
N#Cc1ccc2cc(C#N)c3nc4ccccc4n3c2c1	16 µM	> 50 µM	14 µM	> 50 µM	23 µM		
N#Cc1cc2ccc(F)cc2n2c1nc1ccccc12	29 µM	28 µM	22 µM	50 µM	26 µM	4.4 °C	
COc1ccc(OC)c(/C=C(\C#N)c2nc3ccccc3[nH]2)c1	1 µM	0.8 µM	23 µM	12 µM	27 µM		3 °C
N#C/C(=C\c1cnc[nH]1)c1nc2ccccc2[nH]1	40 µM	30 µM	70 µM	92 µM	> 100 µM		
N#C/C(=C\c1ccncc1)c1nc2ccccc2[nH]1	21 µM	57 µM	42 µM	9 µM	78 µM		
CC(=O)Nc1ccc(/C=C(\C#N)c2nc3ccccc3[nH]2)cc1	3 µM	48 µM	> 100 µM	4 µM	> 100 µM		
Cn1cccc1/C=C(\C#N)c1nc2ccccc2[nH]1	0.8 µM	4 µM	30 µM	13 µM	26 µM	0.4 °C	
Cc1ccc2cc(C#N)c3nc4ccccc4n3c2c1	> 100 µM	> 100 µM	> 100 µM	70 µM	> 100 µM	4.8 °C	
N#Cc1cc2ccncc2n2c1nc1ccccc12	45 µM	32 µM	30 µM	67 µM	57 µM		
N#Cc1cc2ccc(Br)cc2n2c1nc1ccccc12	20 µM	> 50 µM	13 µM	37 µM	37 µM		
CCN(CC)c1ccc(/C=C(\C#N)c2nc3ccccc3[nH]2)c(O)c1	3 µM	3 µM	10 µM	2 µM	11 µM		
COc1cccc2c1C(=O)c1c(O)c3c(c(O)c1C2=O)C[C@@](O)(C(=O)CO)C[C@@H]3O[C@H]1C[C@H](N)[C@H](O)[C@H](C)O1 [DOXORUBICIN]		0.01 µM		0.04 µM			
N#Cc1cc2ccsc2n2c1nc1ccccc12	19 µM	28 µM	16 µM	31 µM	30 µM		
Cc1ccc(/C=C(\C#N)c2nc3ccccc3[nH]2)cc1	20 µM	32 µM	87 µM	8 µM	81 µM	2.9 °C	
N#C/C(=C\c1cccs1)c1nc2ccccc2[nH]1	8 µM	> 50 µM	48 µM	30 µM	> 50 µM		
CN(C)c1ccc(/C=C(\C#N)c2nc3ccccc3[nH]2)cc1	> 50 µM	26 µM	> 50 µM	4 µM	> 50 µM		
COc1ccc(OC)c2c1cc(C#N)c1nc3ccccc3n12	5 µM	23 µM	6 µM	31 µM	14 µM	4.2 °C	
N#C/C(=C\c1ccc(Br)cc1)c1nc2ccccc2[nH]1	9 µM	46 µM	> 50 µM	19 µM	> 50 µM		
N#C/C(=C\c1ccc(F)cc1)c1nc2ccccc2[nH]1	15 µM	18 µM	59 µM	14 µM	43 µM		3 °C
N#C/C(=C\c1ccco1)c1nc2ccccc2[nH]1	25 µM	28 µM	> 50 µM	17 µM	> 50 µM		
CC(=O)Nc1ccc2cc(C#N)c3nc4ccccc4n3c2c1	2 µM	2 µM	5 µM	5 µM	90 µM		
